Values after ≈ are worked out from the molar mass of the structure shown.
Columns and labels:
Aspergillus fumigatus [1] = test: Antifungal activity against Aspergillus fumigatus ATCC 204305 after 48 h by CLSI method; details: ATCC 204305, 48 h
Aspergillus niger = test: Antifungal activity against Aspergillus niger ATCC 16404 after 48 h by CLSI method; details: ATCC 16404, 48 h
Candida albicans [2] = test: Antifungal activity against Candida albicans ATCC 14053 after 48 hrs by CLSI method; type: functional, organism-based; details: ATCC 14053, 48 h
How it was run: (§1)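 CLSI broth microdilution. Colonies from 24–72 h SD agar suspended in saline and sized by OD630 standard curve. Inoculum 1.5 × 10³ CFU/ml (final) in RPMI 1640 (0.2% dextrose, 0.03% glutamine, 0.165 M MOPS, pH 7.0). Twofold dilutions (11 levels) from 20% DMSO-saline, in duplicate. 35°C for 48 h, OD530 read before and after. IC50 fitted from % growth. MIC: no detectable growth. MFC: subculture onto SD agar.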

Candida albicans [3] = test: Antifungal activity against Fluconazole resistant Candida albicans clinical isolate 17 after 48 hrs by CLSI method; type: functional, organism-based
How it was run: as §1

Candida tropicalis = test: Antifungal activity against Candida tropicalis ATCC 750 after 48 hrs by CLSI method; type: functional, organism-based; details: ATCC 750, 48 h
How it was run: (§2)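 Yeast suspensions made from 3-5 colonies off 24-72 h SD agar plates in saline. They were diluted by OD630 standard curve in RPMI 1640 (0.2% dextrose, 0.03% glutamine, 0.165 M MOPS, pH 7.0) to 1.5 × 10³ CFU/ml. Twofold dilutions (11 concentrations, 20% DMSO-saline) run in duplicate. OD530 read before and after 35°C, 48 h. Line values are top test concentrations; no-growth endpoints give MIC/MFC.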

SK-MEL = test: Cytotoxicity against human SK-MEL cells up to 32 uM by neutral red method; type: cell-based
How it was run: (§3)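 Neutral red uptake cytotoxicity, top concentration 32 μM.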

Candida albicans [4] = test: Antifungal activity against Candida albicans ATCC 60193 after 48 hrs by CLSI method; type: functional, organism-based; details: ATCC 60193, 48 h
How it was run: as §1

Aspergillus flavus = test: Antifungal activity against Aspergillus flavus ATCC 204304 after 48 h by CLSI method; details: ATCC 204304, 48 h
Nakaseomyces glabratus = test: Antifungal activity against Candida glabrata ATCC 90030 after 48 hrs by CLSI methodCandida glabrata; type: functional, organism-based; details: ATCC 90030, 48 h
How it was run: (§4)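 Candida inocula came from 24–72-h SD agar colonies suspended in saline. They were diluted by OD630 standard curve into RPMI 1640 (0.2% dextrose, 0.03% glutamine, 0.165 M MOPS, pH 7.0) to 1.5 × 10³ CFU/ml. Compounds were run as 11 twofold dilutions in 20% DMSO-saline, in duplicate, at 35°C for 48 h, with OD530 read before and after. Percent growth at the top concentration, IC50, MIC, and MFC (SD agar plating) were derived.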

Candida albicans [5] = test: Antifungal activity against Fluconazole resistant Candida albicans clinical isolate 1 after 48 hrs by CLSI method; type: functional, organism-based
How it was run: as §1

Candida albicans [6] = test: Antifungal activity against Candida albicans ATCC 200955 after 48 hrs by CLSI method; type: functional, organism-based; details: ATCC 200955, 48 h
How it was run: as §1

KB = test: Cytotoxicity against human KB cells up to 32 uM by neutral red method; type: cell-based
How it was run: as §3

[7] = test system: Trichophyton mentagrophytes; test: Antifungal activity against Trichophyton mentagrophytes ATCC MYA-4439 by CLSI method; type: functional, organism-based
How it was run: (§5)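 Growth scraped from 1- to 6-week-old potato dextrose slants and filtered through Miracloth. Diluted in 5% Alamar blue-RPMI 1640 (MOPS pH 7.0) to 2.7 × 10⁴ CFU/ml. Eleven twofold dilutions in duplicate. Fluorescence at 544 nm excitation/590 nm emission read before and after 35°C, 5 days. IC50 fitted from percent growth. MIC taken as no detectable growth; MFC from clear or blue wells plated on PD agar.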

Candida albicans [8] = test: Antifungal activity against Candida albicans ATCC 90028 after 48 hrs by CLSI method; type: functional, organism-based; details: ATCC 90028, 48 h
How it was run: as §1

Vero = test: Cytotoxicity against African green monkey Vero cells up to 32 uM by neutral red method; type: cell-based; details: chlorocebus sabaeus
How it was run: as §3

Trichophyton rubrum [9] = test: Antifungal activity against Trichophyton rubrum ATCC 10218 by CLSI method; type: functional, organism-based
How it was run: as §5

BT-549 = test: Cytotoxicity against human BT549 cells up to 32 uM by neutral red method; type: cell-based
How it was run: as §3

LLC-PK1 = test: Cytotoxicity against pig LLC-PK1 cells up to 32 uM by neutral red method; type: cell-based, Sus scrofa
How it was run: as §3

Cryptococcus neoformans [10] = test: Antifungal activity against Cryptococcus neoformans ATCC 90113 after 72 hrs by CLSI method; type: functional, organism-based; details: ATCC 90113, 72 h
How it was run: (§6)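 SD broth replaced RPMI because growth in RPMI was poor; other CLSI conditions were kept. Inoculum was 1.5 × 10³ CFU/ml from colonies on SD agar, checked by plating. Twofold serial dilutions (11 concentrations) in 20% DMSO-saline were tested in duplicate. OD530 was read before and after incubation at 35°C for 72 h. Percent growth gave IC50; the MIC is the lowest concentration with no detectable growth.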

Candida albicans [11] = test: Antifungal activity against Candida albicans ATCC 32354 after 48 hrs by CLSI method; type: functional, organism-based; details: ATCC 32354, 48 h
How it was run: as §1

[12] = test system: Trichophyton mentagrophytes; test: Antifungal activity against Trichophyton mentagrophytes ATCC 9533 by CLSI method; type: functional, organism-based
How it was run: as §5

Cryptococcus neoformans [13] = test: Antifungal activity against Cryptococcus neoformans ATCC 66031 after 72 hrs by CLSI method; type: functional, organism-based; details: ATCC 66031, 72 h
How it was run: as §6

Pichia kudriavzevii = test: Antifungal activity against Candida krusei ATCC 6258 after 48 hrs by CLSI method; type: functional, organism-based; details: ATCC 6258, 48 h
How it was run: as §4

Candida parapsilosis = test: Antifungal activity against Candida parapsilosis ATCC 22019 after 48 hrs by CLSI method; type: functional, organism-based; details: Lodderomyces parapsilosis, ATCC 22019, 48 h
How it was run: as §2

Aspergillus fumigatus [14] = test: Antifungal activity against Aspergillus fumigatus ATCC 90906 after 48 h by CLSI method; details: ATCC 90906, 48 h
Trichophyton rubrum [15] = test: Antifungal activity against Trichophyton rubrum ATCC MYA-4438 by CLSI method; type: functional, organism-based
How it was run: as §5

SK-OV-3 = test: Cytotoxicity against human SKOV3 cells up to 32 uM by neutral red method; type: cell-based
How it was run: as §3

CCCCCCCCCC#CCCCCC(=O)O showed an IC50 (Aspergillus fumigatus [1]) of 9.4 µM, an MFC (Aspergillus fumigatus [1]) of 198 µM (≈ 50 µg/mL) and an MIC (Aspergillus fumigatus [1]) of 37.1 µM (≈ 9.36 µg/mL). It also gave an IC50 (Aspergillus niger) of 101 µM, an IC50 (Candida albicans [2]) of 81.8 µM and an IC50 (Candida albicans [3]) of 23.3 µM. It also gave an MFC (Candida albicans [3]) of 198 µM (≈ 50 µg/mL), an MIC (Candida albicans [3]) of 99.1 µM (≈ 25 µg/mL) and an IC50 (Candida tropicalis) of 29.5 µM. For the same molecule, the MFC (Candida tropicalis) was 99.1 µM (≈ 25 µg/mL), the MIC (Candida tropicalis) was 74.3 µM (≈ 18.8 µg/mL) and the Activity (SK-MEL) was “Non-toxic”. The IC50 (Candida albicans [4]) was 85.9 µM, the IC50 (Aspergillus flavus) was 106 µM and the MFC (Aspergillus flavus) was 198 µM (≈ 50 µg/mL). The MIC (Aspergillus flavus) was 198 µM (≈ 50 µg/mL), the IC50 (Nakaseomyces glabratus) was greater than 198 µM and the IC50 (Candida albicans [5]) was 40.5 µM. The MIC (Candida albicans [5]) was 99.1 µM (≈ 25 µg/mL), the IC50 (Candida albicans [6]) was 47.8 µM and the MIC (Candida albicans [6]) was 198 µM (≈ 50 µg/mL). The Activity (KB) was “Non-toxic”, the IC50 [7] was 3.9 µM and the MFC [7] was 12.4 µM (≈ 3.13 µg/mL). It also gave an MIC [7] of 9.3 µM (≈ 2.35 µg/mL), an IC50 (Candida albicans [8]) of 56.8 µM and an MIC (Candida albicans [8]) of 99.1 µM (≈ 25 µg/mL). The Activity (Vero) was “Non-toxic”, the IC50 (Trichophyton rubrum [9]) was 8.7 µM and the MFC (Trichophyton rubrum [9]) was 24.8 µM (≈ 6.26 µg/mL). The MIC (Trichophyton rubrum [9]) was 24.8 µM (≈ 6.26 µg/mL), the Activity (BT-549) was “Non-toxic” and the Activity (LLC-PK1) was “Non-toxic”. For the same molecule, the IC50 (Cryptococcus neoformans [10]) was 52.4 µM, the IC50 (Candida albicans [11]) was 50.3 µM and the MIC (Candida albicans [11]) was 198 µM (≈ 50 µg/mL). For the same molecule, the IC50 [12] was 2.3 µM, the MFC [12] was 6.2 µM (≈ 1.56 µg/mL) and the MIC [12] was 4.6 µM (≈ 1.16 µg/mL). For the same molecule, the IC50 (Cryptococcus neoformans [13]) was 1.2 µM, the MFC (Cryptococcus neoformans [13]) was 99.1 µM (≈ 25 µg/mL) and the MIC (Cryptococcus neoformans [13]) was 49.5 µM (≈ 12.5 µg/mL). The IC50 (Pichia kudriavzevii) was 2.9 µM, the MFC (Pichia kudriavzevii) was 49.5 µM (≈ 12.5 µg/mL) and the MIC (Pichia kudriavzevii) was 6.2 µM (≈ 1.56 µg/mL). It also gave an IC50 (Candida parapsilosis) greater than 198 µM, an IC50 (Aspergillus fumigatus [14]) of 166 µM and an IC50 (Trichophyton rubrum [15]) of 3.8 µM. For the same molecule, the MFC (Trichophyton rubrum [15]) was 198 µM (≈ 50 µg/mL), the MIC (Trichophyton rubrum [15]) was 31 µM (≈ 7.82 µg/mL) and the Activity (SK-OV-3) was “Non-toxic”.

With CCCCCCCCCCC#CCCCCC(=O)O the IC50 (Aspergillus fumigatus [1]) was 36.6 µM, the MIC (Aspergillus fumigatus [1]) was 141 µM (≈ 37.5 µg/mL) and the IC50 (Aspergillus niger) was greater than 188 µM. For the same molecule, the IC50 (Candida albicans [2]) was greater than 188 µM, the IC50 (Candida albicans [3]) was 18.8 µM and the MIC (Candida albicans [3]) was 70.4 µM (≈ 18.8 µg/mL). For the same molecule, the IC50 (Candida tropicalis) was 49.1 µM, the Activity (SK-MEL) was “Non-toxic” and the IC50 (Candida albicans [4]) was 150 µM. The IC50 (Nakaseomyces glabratus) was greater than 188 µM, the IC50 (Candida albicans [5]) was 82.2 µM and the IC50 (Candida albicans [6]) was 66.7 µM. For the same molecule, the Activity (KB) was “Non-toxic”, the IC50 [7] was 3 µM and the MFC [7] was 5.9 µM (≈ 1.57 µg/mL). For the same molecule, the MIC [7] was 5.9 µM (≈ 1.57 µg/mL), the IC50 (Candida albicans [8]) was 95.4 µM and the Activity (Vero) was “Non-toxic”. The IC50 (Trichophyton rubrum [9]) was 6.5 µM, the MFC (Trichophyton rubrum [9]) was 23.5 µM (≈ 6.26 µg/mL) and the MIC (Trichophyton rubrum [9]) was 17.6 µM (≈ 4.69 µg/mL). For the same molecule, the Activity (BT-549) was “Non-toxic”, the Activity (LLC-PK1) was “Non-toxic” and the IC50 (Cryptococcus neoformans [10]) was greater than 188 µM. It also gave an IC50 (Candida albicans [11]) of 188 µM, an IC50 [12] of 3.7 µM and an MFC [12] of 11.7 µM (≈ 3.12 µg/mL). It also gave an MIC [12] of 7.3 µM (≈ 1.94 µg/mL), an IC50 (Cryptococcus neoformans [13]) of 1.2 µM and an MIC (Cryptococcus neoformans [13]) of 188 µM (≈ 50 µg/mL). The IC50 (Pichia kudriavzevii) was 1.9 µM, the MIC (Pichia kudriavzevii) was 4.4 µM (≈ 1.17 µg/mL) and the IC50 (Trichophyton rubrum [15]) was 4.1 µM. The MIC (Trichophyton rubrum [15]) was 29.3 µM (≈ 7.81 µg/mL) and the Activity (SK-OV-3) was “Non-toxic”.
